Experiment in all cases: Agonist-induced currents, voltage clamp electrophysiology in Xenopus oocytes
What all share (assay type): cell-based

For assay [1], the target named is T1, N128K mutant 5-HT3 receptor (mouse 5-HT3A subunit) (Mus musculus, UniProt P23979, N128K).
T1 sequence (P23979 24-489 N128K): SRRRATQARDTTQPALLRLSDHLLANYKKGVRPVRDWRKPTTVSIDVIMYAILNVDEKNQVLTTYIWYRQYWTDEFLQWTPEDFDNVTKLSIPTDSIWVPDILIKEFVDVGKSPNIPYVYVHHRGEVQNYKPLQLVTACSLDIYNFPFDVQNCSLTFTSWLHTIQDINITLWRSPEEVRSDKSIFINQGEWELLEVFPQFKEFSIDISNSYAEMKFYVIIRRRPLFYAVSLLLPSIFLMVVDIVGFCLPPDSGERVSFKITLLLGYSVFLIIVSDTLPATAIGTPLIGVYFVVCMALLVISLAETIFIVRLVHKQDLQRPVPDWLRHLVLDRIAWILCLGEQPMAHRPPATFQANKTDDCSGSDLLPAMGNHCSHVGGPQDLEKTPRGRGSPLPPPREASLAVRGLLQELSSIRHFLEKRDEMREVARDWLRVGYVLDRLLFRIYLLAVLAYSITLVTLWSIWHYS

For assay [2], the target named is T2, N128E mutant 5-HT3 receptor (mouse 5-HT3A subunit) (Mus musculus, UniProt P23979, N128E).
T2 sequence (P23979 24-483 isoform P23979-2 N128E limits assumed): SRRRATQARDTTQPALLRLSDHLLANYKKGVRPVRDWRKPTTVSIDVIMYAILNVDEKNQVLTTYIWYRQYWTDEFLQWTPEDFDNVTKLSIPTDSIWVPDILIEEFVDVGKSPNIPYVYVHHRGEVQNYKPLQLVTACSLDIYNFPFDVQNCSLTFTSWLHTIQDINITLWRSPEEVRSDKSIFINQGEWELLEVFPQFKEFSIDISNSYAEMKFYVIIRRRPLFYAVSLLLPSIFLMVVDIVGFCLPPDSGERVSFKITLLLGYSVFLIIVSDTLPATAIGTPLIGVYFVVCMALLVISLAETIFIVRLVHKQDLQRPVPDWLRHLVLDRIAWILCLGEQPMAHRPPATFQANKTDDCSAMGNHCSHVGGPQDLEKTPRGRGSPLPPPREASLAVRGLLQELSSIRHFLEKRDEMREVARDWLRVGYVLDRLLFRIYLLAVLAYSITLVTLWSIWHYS
Conditions: N128E.

Assay [3] addresses T3, E129D mutant 5-HT3 receptor (mouse 5-HT3A subunit) (Mus musculus, UniProt P23979, E129D).
T3 sequence (P23979 24-483 isoform P23979-2 E129D limits assumed): T2 sequence (P23979 24-483 isoform P23979-2 N128E limits assumed) with E105N, E106D
Conditions: E129D.

Assay [4] addresses T4, E129-Nha mutant 5-HT3 receptor (mouse 5-HT3A subunit) (Mus musculus, UniProt Q6J1J7).
T4 sequence (Q6J1J7 24-483): T2 sequence (P23979 24-483 isoform P23979-2 N128E limits assumed) with E105N, F436L
The essentials: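 Mouse 5-HT3A receptor carrying Nha or Akp, introduced by nonsense suppression. Stage V-VI Xenopus oocytes were co-injected with 5 ng cRNA and 25 ng photodeprotected aminoacyl-tRNA. Controls received tRNA without an amino acid. At 24-72 h, agonist currents were recorded by two-electrode voltage clamp at -60 mV, 22-25 °C, in Ca-free ND96 (pH 7.5).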

In assay [5] the target is T5, WT 5-HT3 receptor (mouse 5-HT3A subunit) (Mus musculus, UniProt P23979).
T5 sequence (P23979 24-483 isoform P23979-2 limits assumed): T2 sequence (P23979 24-483 isoform P23979-2 N128E limits assumed) with E105N
Conditions: WT.

[6] abbreviates: oocytes, holding potential −60 mV.

Residue numbers refer to the chain shown, from its start. Marks after values point to notes of the source that are not given here.

The EC50 is the concentration giving half of the maximal effect. Low values mean a more potent agent, high ones a less potent agent. The term pEC50 denotes −log10 of the EC50, conventionally taken in molar units. Low readings indicate a high EC50, high ones a low EC50. Regarding `NCCc1c[nH]c2ccc(O)cc12` [5-HT, 5-hydroxytryptamine], the “nH (Hill coefficient)” value is on record as 2.13 ± 0.38 in assay [1]; 1.48 ± 0.18 ^b in assay [2]; 1.81 ± 0.16 ^b in assay [3]; 1.18 ± 0.12 ^b in assay [4]; 2.54 ± 0.15 in assay [5]. Also, the “size of agonist response (current)” value in assay [3] was over 5 µA. In addition, the midpoint of the response in assay [4], the EC50, lay at 3.5 µM. In assay [4], this compound registered a pEC50 of 5.45 ± 0.04.
As to `N=C(N)NC(=N)Nc1cccc(Cl)c1` [mCPBG, m-chlorophenylbiguanide], the EC50 was 3.9 µM in assay [1]; 0.28 µM in assay [2]; 0.25 µM in assay [3]; 0.56 µM in assay [4]; 0.47 µM in assay [5] (setting [6]). The “nH (Hill coefficient)” value in assay [1] was 1.43 ± 0.16; in assay [2], 1.81 ± 0.019; in assay [3] it was 1.19 ± 0.31; in assay [4], 1.91 ± 0.60; in assay [5] it was 2.03 ± 0.23. Further, the pEC50 in assay [1] was 5.41 ± 0.03 ^b; in assay [2] it was 6.56 ± 0.03; in assay [3] (SR = small (<100 nA) responses), 6.60 ± 0.10; in assay [4], 6.25 ± 0.07; in assay [5] (setting [6]), 6.33 ± 0.02. Besides, in assay [3], the “size of agonist response (current)” value was over 5 µA.

For the origin of these results see article PMC2649372 (Biochemistry, 2008).
